Measured values: ChEMBL document CHEMBL3112444, “Synthesis and anticancer activity of focused compound libraries from the natural product lead, oroidin” (2014)

What was measured:
[1] = Cytotoxicity against human U87 cells assessed as growth inhibition after 72 hrs by MTT assay; assay type: functional, U-87MG ATCC; settings: U-87 MG
Method in brief: (§1)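 Cells in logarithmic growth kept in DMEM with 10% FBS, 10 mM sodium bicarbonate, penicillin 100 IU/mL, glutamine 4 mM, at 37 °C under 5% CO2. Plated in duplicate at 2500–4000 cells/well. Compound (30 mM DMSO stock) added 24 h after plating. MTT read at 540 nm after 72 h exposure.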

[2] = Cytotoxicity against mouse SMA cells assessed as growth inhibition after 72 hrs by MTT assay; assay type: functional; method in brief: as §1
[3] = Cytotoxicity against human SJ-G2 cells assessed as growth inhibition after 72 hrs by MTT assay; assay type: functional; settings: SJ-G2, 72 h; method in brief: as §1
[4] = Cytotoxicity against human MIA cells assessed as growth inhibition after 72 hrs by MTT assay; assay type: functional; method in brief: as §1
[5] = Cytotoxicity against human BE(2)-C cells assessed as growth inhibition after 72 hrs by MTT assay; assay type: functional; method in brief: as §1
DU-145 [6] = assay: Cytotoxicity against human DU145 cells assessed as growth inhibition after 72 hrs by MTT assay; assay type: functional; settings: DU-145, 72 h; method in brief: as §1
[7] = Cytotoxicity against human H460 cells assessed as growth inhibition after 72 hrs by MTT assay; assay type: functional; settings: NCI-H460, 72 h; method in brief: as §1
A-431 [8] = assay: Cytotoxicity against human A431 cells assessed as growth inhibition after 72 hrs by MTT assay; assay type: functional; settings: A-431, 72 h; method in brief: as §1
A2780 [9] = assay: Cytotoxicity against human A2780 cells assessed as growth inhibition after 72 hrs by MTT assay; assay type: functional; settings: A2780, 72 h; method in brief: as §1
MCF7 [10] = assay: Cytotoxicity against human MCF7 cells assessed as growth inhibition after 72 hrs by MTT assay; assay type: functional; settings: MCF7, 72 h; method in brief: as §1
SW480 [11] = assay: Cytotoxicity against human SW480 cells assessed as growth inhibition after 72 hrs by MTT assay; assay type: functional; settings: SW480, 72 h; method in brief: as §1
HT-29 [12] = assay: Cytotoxicity against human HT-29 cells assessed as growth inhibition after 72 hrs by MTT assay; assay type: functional; settings: HT-29, 72 h; method in brief: as §1
[13] = Cytotoxicity against human U87 cells assessed as growth inhibition at 25 uM after 72 hrs by MTT assay relative to control; assay type: functional, U-87MG ATCC; settings: U-87 MG, read-out: GI; method in brief: as §1
[14] = Cytotoxicity against mouse SMA cells assessed as growth inhibition at 25 uM after 72 hrs by MTT assay relative to control; assay type: functional; settings: read-out: GI; method in brief: as §1
[15] = Cytotoxicity against human MIA cells assessed as growth inhibition at 25 uM after 72 hrs by MTT assay relative to control; assay type: functional; settings: read-out: GI; method in brief: as §1
[16] = Cytotoxicity against human SJ-G2 cells assessed as growth inhibition at 25 uM after 72 hrs by MTT assay relative to control; assay type: functional; settings: SJ-G2, 72 h, read-out: GI; method in brief: as §1
[17] = Cytotoxicity against human BE(2)-C cells assessed as growth inhibition at 25 uM after 72 hrs by MTT assay relative to control; assay type: functional; settings: read-out: GI; method in brief: as §1
DU-145 [18] = assay: Cytotoxicity against human DU145 cells assessed as growth inhibition at 25 uM after 72 hrs by MTT assay relative to control; assay type: functional; settings: DU-145, 72 h, read-out: GI; method in brief: as §1
A-431 [19] = assay: Cytotoxicity against human A431 cells assessed as growth inhibition at 25 uM after 72 hrs by MTT assay relative to control; assay type: functional; settings: A-431, 72 h, read-out: GI; method in brief: as §1
[20] = Cytotoxicity against human H460 cells assessed as growth inhibition at 25 uM after 72 hrs by MTT assay relative to control; assay type: functional; settings: NCI-H460, 72 h, read-out: GI; method in brief: as §1
A2780 [21] = assay: Cytotoxicity against human A2780 cells assessed as growth inhibition at 25 uM after 72 hrs by MTT assay relative to control; assay type: functional; settings: A2780, 72 h, read-out: GI; method in brief: as §1
MCF7 [22] = assay: Cytotoxicity against human MCF7 cells assessed as growth inhibition at 25 uM after 72 hrs by MTT assay relative to control; assay type: functional; settings: MCF7, 72 h, read-out: GI; method in brief: as §1
SW480 [23] = assay: Cytotoxicity against human SW480 cells assessed as growth inhibition at 25 uM after 72 hrs by MTT assay relative to control; assay type: functional; settings: SW480, 72 h, read-out: GI; method in brief: as §1
HT-29 [24] = assay: Cytotoxicity against human HT-29 cells assessed as growth inhibition at 25 uM after 72 hrs by MTT assay relative to control; assay type: functional; settings: HT-29, 72 h, read-out: GI; method in brief: as §1

Row | SMILES | GI50 [1] [µM] | GI50 [2] [µM] | GI50 [3] [µM] | GI50 [4] [µM] | GI50 [5] [µM] | GI50 (DU-145 [6]) [µM] | GI50 [7] [µM] | GI50 (A-431 [8]) [µM] | GI50 (A2780 [9]) [µM] | GI50 (MCF7 [10]) [µM] | GI50 (SW480 [11]) [µM] | GI50 (HT-29 [12]) [µM] | inhibition of growth at 25 µM [13] [%] | inhibition of growth at 25 µM [14] [%] | inhibition of growth at 25 µM [15] [%] | inhibition of growth at 25 µM [16] [%] | inhibition of growth at 25 µM [17] [%] | inhibition of growth at 25 µM (DU-145 [18]) [%] | inhibition of growth at 25 µM (A-431 [19]) [%] | inhibition of growth at 25 µM [20] [%] | other results
1 | O=C(NCc1ccc(Cl)c(Cl)c1)c1cc(Br)c(Br)[nH]1 | 27 | 17 | 18 | 17 | 24 | 20 | 19 | 20 | 15 | 12 | 33 | 17 | 55 | 84 | 77 | 70 | 44 | 66 | 57 | 66 | inhibition of growth at 25 µM (A2780 [21]): 90%; inhibition of growth at 25 µM (MCF7 [22]): > 100%; inhibition of growth at 25 µM (SW480 [23]): 22%; inhibition of growth at 25 µM (HT-29 [24]): 77%
2 | O=C(NCCc1ccc(O)cc1)c1cc(Br)c(Br)[nH]1 | > 50 | 23 | 30 | 43 | 16 | > 50 | 39 | 20 | 11 | 12 | > 50 | 28 | < 0 | 46 | 20 | 44 | 101 | 3 | 68 | 11 | inhibition of growth at 25 µM (A2780 [21]): 90%; inhibition of growth at 25 µM (MCF7 [22]): 81%; inhibition of growth at 25 µM (SW480 [23]): < 0%; inhibition of growth at 25 µM (HT-29 [24]): 48%
3 | O=C(NCc1ccc(Cl)cc1)c1cc(Br)c(Br)[nH]1 | 34 | 16 | 28 | 22 | 32 | 27 | 28 | 24 | 13 | 14 | 36 | 13 | 30 | 79 | 63 | 42 | 24 | 40 | 37 | 57 | inhibition of growth at 25 µM (A2780 [21]): 86%; inhibition of growth at 25 µM (MCF7 [22]): > 100%; inhibition of growth at 25 µM (SW480 [23]): 11%; inhibition of growth at 25 µM (HT-29 [24]): 95%
4 | O=C(NCc1ccc(-c2ccccc2)cc1)c1ccc[nH]1 | 11 | 21 | > 50 | 6.5 | 11 | 6.5 | > 50 | 5.8 | 11 | 5.7 | 4.3 | 4.3 | 77 | 53 | 74 | 33 | 72 | 87 | 81 | 59 | inhibition of growth at 25 µM (A2780 [21]): 58%; inhibition of growth at 25 µM (MCF7 [22]): 79%; inhibition of growth at 25 µM (SW480 [23]): 93%; inhibition of growth at 25 µM (HT-29 [24]): 78%
5 | O=C(NCC(c1ccccc1)c1ccccc1)c1cc(Br)c(Br)[nH]1 | 36 | 11 | 27 | 18 | 16 | 21 | 18 | 19 | 13 | 10 | 34 | 16 | 48 | 80 | 69 | 56 | > 100 | 56 | 56 | 67 | inhibition of growth at 25 µM (A2780 [21]): 94%; inhibition of growth at 25 µM (MCF7 [22]): > 100%; inhibition of growth at 25 µM (SW480 [23]): 33%; inhibition of growth at 25 µM (HT-29 [24]): 82%
